Assay results published in ChEMBL document CHEMBL1134770, “Novel, potent, and selective phosphodiesterase 5 inhibitors: synthesis and biological activities of a series of 4-aryl-1-isoquinolinone derivatives” (J Med Chem, 2001).

Assays:
[1] = target: T1, cGMP-dependent 3',5'-cyclic phosphodiesterase (Bos taurus, UniProt P14099); experiment: Inhibition of bovine adrenal gland Phosphodiesterase 2 (PDE2)
T1 sequence (P14099 whole entry): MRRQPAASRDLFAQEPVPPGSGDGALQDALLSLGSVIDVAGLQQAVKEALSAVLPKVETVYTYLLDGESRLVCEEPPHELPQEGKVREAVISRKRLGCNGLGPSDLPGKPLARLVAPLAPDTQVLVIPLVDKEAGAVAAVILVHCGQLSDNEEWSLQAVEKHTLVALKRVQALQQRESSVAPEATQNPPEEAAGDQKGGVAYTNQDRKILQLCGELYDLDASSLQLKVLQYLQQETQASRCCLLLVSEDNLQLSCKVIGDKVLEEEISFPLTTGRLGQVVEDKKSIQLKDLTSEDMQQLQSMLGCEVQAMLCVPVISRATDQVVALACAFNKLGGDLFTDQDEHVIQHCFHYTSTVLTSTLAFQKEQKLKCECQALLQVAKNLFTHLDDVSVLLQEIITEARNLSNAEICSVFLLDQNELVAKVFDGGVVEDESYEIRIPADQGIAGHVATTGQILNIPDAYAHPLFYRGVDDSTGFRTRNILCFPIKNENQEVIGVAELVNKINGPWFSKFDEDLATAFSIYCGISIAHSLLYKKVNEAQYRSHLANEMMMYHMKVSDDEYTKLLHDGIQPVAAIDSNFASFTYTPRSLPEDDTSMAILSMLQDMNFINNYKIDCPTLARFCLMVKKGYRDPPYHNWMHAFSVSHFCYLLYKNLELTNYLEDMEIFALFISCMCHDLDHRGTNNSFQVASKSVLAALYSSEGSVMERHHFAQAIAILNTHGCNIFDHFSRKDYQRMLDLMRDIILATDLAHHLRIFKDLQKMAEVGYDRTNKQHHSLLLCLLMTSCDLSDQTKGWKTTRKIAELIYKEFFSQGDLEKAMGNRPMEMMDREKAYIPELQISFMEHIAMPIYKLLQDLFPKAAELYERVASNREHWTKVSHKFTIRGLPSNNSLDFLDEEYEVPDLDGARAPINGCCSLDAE
Outline: (§1)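 Boiled, then snake-venom nucleotidase for 30 min at 37 °C, methanol stop, Dowex separation, scintillation counting. IC50 from log concentration-inhibition curve (≥4 points), mean of ≥2 duplicate experiments.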

[2] = target: cGMP-specific 3',5'-cyclic phosphodiesterase (Canis lupus familiaris, UniProt O77746); experiment: Inhibitory activity against canine lung Phosphodiesterase 5 (PDE5); outline: as §1
Phosphodiesterase 1 = Phosphodiesterase 1 (Rattus norvegicus, UniProt Q63421+Q9EPR9+Q01066); experiment: Inhibitory activity against rat heart Phosphodiesterase 1(PDE1); assay type: protein assay
[3] = target: Phosphodiesterase 3 (Canis familiaris); experiment: Inhibitory activity against canine heart Phosphodiesterase 3 (PDE3)
[4] = Relaxant effect on isolated rabbit corpus cavernosum; assay type: functional, tissue-based, Oryctolagus cuniculus; conditions: target entry is the homologue from another species
[5] = target: Phosphodiesterase 4 (Canis familiaris); experiment: Inhibition of canine lung Phosphodiesterase 4 (PDE4)

CCCc1nn(C)c2c(=O)[nH]c(-c3cc(S(=O)(=O)N4CCN(C)CC4)ccc3OCC)nc12
IC50 [1]: > 10000 nM

CNc1ccc(-n2c(C(=O)OC)c(-c3cc(OC)c(OC)c(OC)c3)c3cc(OC)c(OC)cc3c2=O)cc1
IC50 [2]: > 10000 nM
IC50 (Phosphodiesterase 1): > 10000 nM
IC50 [3]: > 10000 nM

COC(=O)c1c(-c2cc(OC)c(OC)c(OC)c2)c2cc(OC)c(OC)cc2c(=O)n1Cc1ccccc1
IC50 [2]: 380 nM
IC50 (Phosphodiesterase 1): 3100 nM
IC50 [3]: > 10000 nM

COC(=O)c1c(-c2cc(OC)c(OC)c(OC)c2)c2cc(OC)c(OC)cc2c(=O)n1N1CCOCC1
IC50 [2]: 26 nM
IC50 (Phosphodiesterase 1): > 10000 nM
IC50 [3]: > 10000 nM

COC(=O)c1nc(O)c2cc(OC)c(OC)cc2c1-c1cc(OC)c(OC)c(OC)c1
IC50 [2]: 900 nM
IC50 (Phosphodiesterase 1): > 10000 nM
IC50 [3]: > 10000 nM

COC(=O)c1c(-c2cc(OC)c(O)c(OC)c2)c2ccc(OCc3ccccn3)cc2c(=O)n1-c1ccc(N)cc1
IC50 [2]: 14 nM
IC50 (Phosphodiesterase 1): 2600 nM
IC50 [3]: > 10000 nM

COC(=O)c1c(-c2cc(OC)c(OC)c(OC)c2)c2cc(OC)c(OC)cc2c(=O)n1C1CCCC1
IC50 [2]: 580 nM
IC50 (Phosphodiesterase 1): > 10000 nM
IC50 [3]: > 10000 nM

COC(=O)c1c(-c2cc(OC)c(Br)c(OC)c2)c2ccc(OCc3ccccn3)cc2c(=O)n1-c1ccc(N)cc1.Cl.Cl
IC50 [2]: 0.22 nM
IC50 (Phosphodiesterase 1): 460 nM
IC50 [1]: 2800 nM
EC30 [4]: 44 nM
IC50 [5]: 750 nM
IC50 [3]: 8400 nM

COC(=O)c1c(-c2cc(OC)c(OC)c(OC)c2)c2cc(OC)ccc2c(=O)n1-c1ccc(N)cc1.Cl
IC50 [2]: 97 nM
IC50 (Phosphodiesterase 1): 3900 nM
IC50 [3]: > 10000 nM

COc1cc(-c2c(C(=O)N(C)C)n(-c3ccc(N)cc3)c(=O)c3cc(OCc4ccccn4)ccc23)cc(OC)c1OC.Cl.Cl
IC50 [2]: 2100 nM
IC50 (Phosphodiesterase 1): > 10000 nM
IC50 [3]: > 10000 nM

COC(=O)c1c(-c2cc(OC)c(OC)c(OC)c2)c2cc(OC)c(OC)cc2c(=O)n1-c1cccc(N)c1.Cl
IC50 [2]: 250 nM
IC50 (Phosphodiesterase 1): > 10000 nM
IC50 [3]: > 10000 nM

COC(=O)c1c(-c2cc(OC)c(OC)c(OC)c2)c2cc(OC)c(OC)cc2c(=O)n1-c1ccc(N(C)C)cc1.Cl
IC50 [2]: > 10000 nM
IC50 (Phosphodiesterase 1): > 10000 nM
IC50 [3]: > 10000 nM

COC(=O)c1c(-c2cc(OC)c(OC)c(OC)c2)c2ccc(OCc3ccccc3)cc2c(=O)n1-c1ccc(N)cc1.Cl
IC50 [2]: 1.2 nM
IC50 (Phosphodiesterase 1): 2100 nM
IC50 [1]: > 10000 nM
EC30 [4]: 130 nM
IC50 [5]: 6100 nM
IC50 [3]: > 10000 nM

COC(=O)c1c(-c2cc(OC)c(C)c(OC)c2)c2ccc(OCc3ccccn3)cc2c(=O)n1-c1ccc(N)cc1.Cl.Cl
IC50 [2]: 0.39 nM
IC50 (Phosphodiesterase 1): 1100 nM
IC50 [1]: 3500 nM
EC30 [4]: 37 nM
IC50 [5]: 1700 nM
IC50 [3]: > 10000 nM

CCOC(=O)c1c(-c2cc(OC)c(OC)c(OC)c2)c2ccc(OCc3ccccn3)cc2c(=O)n1-c1ccc(N)cc1.Cl.Cl
IC50 [2]: 18 nM
IC50 (Phosphodiesterase 1): 550 nM
IC50 [3]: > 10000 nM

COC(=O)c1c(-c2cc(O)c(OC)c(OC)c2)c2ccc(OCc3ccccn3)cc2c(=O)n1-c1ccc(N)cc1.Cl.Cl
IC50 [2]: 8.5 nM
IC50 (Phosphodiesterase 1): > 10000 nM

COc1cc(-c2c(C(N)=O)n(-c3ccc(N)cc3)c(=O)c3cc(OCc4ccccn4)ccc23)cc(OC)c1OC.Cl.Cl
IC50 [2]: 490 nM
IC50 (Phosphodiesterase 1): > 10000 nM
IC50 [3]: > 10000 nM

COC(=O)c1c(-c2cc(OC)c(OC)c(OC)c2)c2ccc(OC)cc2c(=O)n1-c1ccc(N)cc1.Cl
IC50 [2]: 20 nM
IC50 (Phosphodiesterase 1): 1000 nM
IC50 [3]: > 10000 nM

COc1cc(-c2c(C(=O)O)n(-c3ccc(N)cc3)c(=O)c3cc(OCc4ccccn4)ccc23)cc(OC)c1OC.Cl.Cl
IC50 [2]: 1900 nM
IC50 (Phosphodiesterase 1): > 10000 nM
IC50 [3]: > 10000 nM

COC(=O)c1c(-c2cc(OC)c(OC)c(OC)c2)c2ccc(OCc3cccnc3)cc2c(=O)n1-c1ccc(N)cc1.Cl.Cl
IC50 [2]: 1.1 nM
IC50 (Phosphodiesterase 1): 3900 nM
IC50 [1]: > 10000 nM
EC30 [4]: 9.5 nM
IC50 [5]: 3600 nM
IC50 [3]: > 10000 nM

COC(=O)c1c(-c2cc(OC)c(OC)c(OC)c2)c2cc(OC)c(OC)cc2c(=O)n1-c1ccc(N)cc1.Cl
IC50 [2]: 21 nM
IC50 (Phosphodiesterase 1): > 10000 nM
IC50 [3]: 4400 nM

CCOc1cc2c(-c3cc(OC)c(OC)c(OC)c3)c(C(=O)OC)n(-c3ccc(N)cc3)c(=O)c2cc1OCC.Cl
IC50 [2]: 27 nM
IC50 (Phosphodiesterase 1): > 10000 nM
IC50 [3]: > 10000 nM

CNC(=O)c1c(-c2cc(OC)c(OC)c(OC)c2)c2ccc(OCc3ccccn3)cc2c(=O)n1-c1ccc(N)cc1.Cl.Cl
IC50 [2]: 220 nM
IC50 (Phosphodiesterase 1): > 10000 nM
IC50 [3]: > 10000 nM

COC(=O)c1c(-c2cc(OC)c(OC)c(OC)c2)c2ccc(OCc3ccccn3)cc2c(=O)n1-c1ccc(N)cc1.Cl.Cl
IC50 [2]: 1 nM
IC50 (Phosphodiesterase 1): 1300 nM
IC50 [1]: > 10000 nM
EC30 [4]: 7.9 nM

COC(=O)c1c(-c2cc(OC)c(OC)c(OC)c2)c2ccc(OCc3ccncc3)cc2c(=O)n1-c1ccc(N)cc1.Cl.Cl
IC50 [2]: 3.1 nM
IC50 (Phosphodiesterase 1): 9500 nM
IC50 [1]: > 10000 nM
EC30 [4]: 12 nM
IC50 [5]: 7000 nM
IC50 [3]: > 10000 nM

COC(=O)c1c(-c2cc(OC)c(OC)c(OC)c2)c2cc(OC)c(OC)cc2c(=O)n1-c1ccccc1
IC50 [2]: 30 nM
IC50 (Phosphodiesterase 1): > 10000 nM
IC50 [3]: > 10000 nM

COC(=O)c1c(-c2cc(OC)c(OC)c(OC)c2)c2cc(OC)c(OC)cc2c(=O)n1-c1ccc(Cl)cc1
IC50 [2]: 170 nM
IC50 (Phosphodiesterase 1): > 10000 nM
IC50 [3]: > 10000 nM

COC(=O)c1c(-c2cc(OC)c(OC)c(OC)c2)c2cc(OC)c(OC)cc2c(=O)n1-c1ccc(OC)cc1
IC50 [2]: > 10000 nM
IC50 (Phosphodiesterase 1): > 10000 nM

COC(=O)c1c(-c2cc(OC)c(OC)c(OC)c2)c2cc(OC)c(OC)cc2c(=O)n1-c1ccc(O)cc1
IC50 [2]: 110 nM
IC50 (Phosphodiesterase 1): > 10000 nM
IC50 [3]: > 10000 nM

COC(=O)c1c(-c2cc(OC)c(OC)c(OC)c2)c2cc(OC)c(OC)cc2c(=O)n1C
IC50 [2]: 230 nM
IC50 (Phosphodiesterase 1): 2100 nM
IC50 [3]: 8500 nM

COC(=O)c1c(-c2cc(OC)c(OC)c(OC)c2)c2cc(OC)c(OC)cc2c(=O)n1C1CCCCC1
IC50 [2]: 230 nM
IC50 (Phosphodiesterase 1): > 10000 nM
IC50 [3]: > 10000 nM

COC(=O)c1c(-c2cc(OC)c(OC)c(OC)c2)c2cc(OC)c(OC)cc2c(=O)n1-c1ccc(NC(C)=O)cc1
IC50 [2]: > 10000 nM
IC50 (Phosphodiesterase 1): > 10000 nM
IC50 [3]: > 10000 nM

COC(=O)c1c(-c2cc(OC)c(OC)c(OC)c2)c2ccc(OCCc3ccccn3)cc2c(=O)n1-c1ccc(N)cc1
IC50 [2]: 5 nM
IC50 (Phosphodiesterase 1): > 10000 nM
IC50 [3]: > 10000 nM

COC(=O)c1c(-c2cc(OC)c(OC)c(OC)c2)c2cc(OC)c(OC)cc2c(=O)n1N1CCCCC1
IC50 [2]: 54 nM
IC50 (Phosphodiesterase 1): > 10000 nM
IC50 [3]: > 10000 nM
